{"data": "Results from different studies", "target": "Serine/threonine-protein kinase 16 (STK16, Homo sapiens, UniProt O75716)", "note": "Protocols differ between the studies behind these lines."}
{"Compound": "O=C1Nc2ccc(Cl)cc2C1=Cc1cc(Cl)c(O)c(Cl)c1", "observed": "cell-free assay", "tested at": "0.5 µM", "quantity": "remaining signal", "result": "90.2%"}
{"Compound": "O=C(NCc1ncc(C(F)(F)F)cc1Cl)c1ccc2c(c1)C1(CCS(=O)(=O)CC1)[C@@H](C1CC1)N2S(=O)(=O)c1ccc(F)cc1", "observed": "cell-free assay", "technique": "competition with immobilised ligand", "tested at": "1 µM", "quantity": "remaining binding", "result": "99%"}
{"Compound": "Cc1ccc(C(=O)Nc2ccc(CN3CCN(C)CC3)c(C(F)(F)F)c2)cc1C#Cc1cnc2cccnn12", "observed": "enzyme activity", "mode": "inhibitor", "tested at": "23.5 nM", "quantity": "remaining activity", "result": "94%"}
{"Compound": "Cc1sc(C(=O)NC2COC2)cc1-n1cc(NC(=O)Nc2c(F)cccc2Cl)cn1", "observed": "enzyme activity", "mode": "inhibitor", "tested at": "10 µM", "quantity": "remaining activity", "result": "94.4%"}
{"Compound": "COc1cc(-c2cc(-c3ccc(N4CCNCC4)cc3)cnc2C)cc(OC)c1OC", "observed": "enzyme activity", "mode": "inhibitor", "tested at": "1 µM", "quantity": "inhibition", "result": "8%"}
{"Compound": "CC(=O)Nc1c(C(C)=O)c(=O)n(C)c2nc(-c3ccc(Cl)cc3Cl)c(-c3ccc(Cl)cc3)cc12", "observed": "cell-free assay", "technique": "competition with immobilised ligand", "tested at": "1 µM", "quantity": "remaining binding", "result": "100%"}
{"Compound": "CCCCNc1ncc2c(-c3ccc(F)cc3)nn(C[C@H]3CC[C@H](N)CC3)c2n1", "observed": "target engagement in cells", "mode": "inhibitor", "technique": "chemoproteomics", "tested at": "20 mM", "quantity": "inhibition", "result": "56.4%"}
{"Compound": "Cn1cc(Cl)c2c(Oc3c(F)cc(Nc4cc(Cl)nc(N)n4)cc3F)ccnc21", "observed": "cell-free assay", "technique": "competition with immobilised ligand", "tested at": "0.1 µM", "quantity": "remaining binding", "result": "100%"}
{"Compound": "COc1cc(Nc2cnc(C#N)c(O[C@H](C)CN(C)C)n2)ncc1-c1cnn(C)c1", "observed": "enzyme activity", "mode": "inhibitor", "technique": "radiometric", "tested at": "10 µM", "quantity": "remaining activity", "result": "91%"}
{"Compound": "CN1CC(Oc2cnc(C#N)cc2-c2ccn3nc(NC(=O)C4CC4)cc3c2)C1", "observed": "enzyme activity", "mode": "inhibitor", "tested at": "1 µM", "quantity": "inhibition", "result": "10%"}
{"Compound": "Cn1cncc1C1=CN(c2ncnc3[nH]cnc23)CCS1", "observed": "enzyme activity", "mode": "inhibitor", "technique": "radiometric", "tested at": "50 nM", "quantity": "inhibition", "result": "22%"}
{"Compound": "CN(C)C(=O)Cn1cc(-c2nc(C3(c4ccc(-c5cnc(N)nc5)cc4)CC3)no2)cn1", "observed": "cell-free assay", "technique": "competition with immobilised ligand", "tested at": "1 µM", "quantity": "remaining binding", "result": "100%"}
{"Compound": "FC(F)(F)Oc1cccc(-c2cnc3ccc(-c4ccncc4)nn23)c1", "observed": "enzyme activity", "mode": "inhibitor", "technique": "radiometric", "tested at": "1 µM", "quantity": "activity vs control", "result": "120%"}
{"Compound": "CNC(=O)c1cc(Oc2ccc(NC(=O)Nc3ccc(Cl)c(C(F)(F)F)c3)cc2)ccn1", "observed": "cell-free assay", "tested at": "0.5 µM", "quantity": "remaining signal", "result": "105%"}
{"Compound": "O=C(O)c1cc(-c2ccc(C3CCNCC3)cc2)c2ccc(-c3ccc(C(F)(F)F)cc3)cc2c1", "observed": "cell-free assay", "technique": "competition with immobilised ligand", "tested at": "1 µM", "quantity": "remaining binding", "result": "100%"}
{"Compound": "C[C@@H]1CCN(C(=O)CC#N)C[C@@H]1N(C)c1ncnc2[nH]ccc12", "observed": "cell-free assay", "mode": "inhibitor", "tested at": "0.5 µM", "quantity": "remaining signal", "result": "94.7%"}
{"Compound": "Cn1cnc(Br)c1C1=CN(c2ncnc3[nH]cnc23)CCS1", "observed": "enzyme activity", "mode": "inhibitor", "technique": "radiometric", "tested at": "50 nM", "quantity": "inhibition", "result": "38.5%"}
{"Compound": "c1ccc(N2CCN(Cc3nc4ccccc4[nH]3)CC2)nc1", "observed": "binding", "technique": "competition with immobilised ligand", "tested at": "1 µM", "quantity": "remaining binding", "result": "87%"}
{"Compound": "N#CCCc1ccc2c(c1)-c1[nH]c3ccc([N+](=O)[O-])cc3c1CC(=O)N2", "observed": "cell-free assay", "tested at": "0.5 µM", "quantity": "remaining signal", "result": "87%"}
